In publication PMC9668306 (Science Advances, 2022):
Entries after “also recorded” stand apart in the source; their conditions may differ.

Key:
[1] = cited from earlier work
[2] = molecular target: T1, glutaminase enzyme (GLS-1) (Homo sapiens, UniProt O94925); experiment: GLS-1 inhibition, [3H]-glutamine radiolabel enzymatic assay; type: biochemical
T1 sequence (O94925 55-669): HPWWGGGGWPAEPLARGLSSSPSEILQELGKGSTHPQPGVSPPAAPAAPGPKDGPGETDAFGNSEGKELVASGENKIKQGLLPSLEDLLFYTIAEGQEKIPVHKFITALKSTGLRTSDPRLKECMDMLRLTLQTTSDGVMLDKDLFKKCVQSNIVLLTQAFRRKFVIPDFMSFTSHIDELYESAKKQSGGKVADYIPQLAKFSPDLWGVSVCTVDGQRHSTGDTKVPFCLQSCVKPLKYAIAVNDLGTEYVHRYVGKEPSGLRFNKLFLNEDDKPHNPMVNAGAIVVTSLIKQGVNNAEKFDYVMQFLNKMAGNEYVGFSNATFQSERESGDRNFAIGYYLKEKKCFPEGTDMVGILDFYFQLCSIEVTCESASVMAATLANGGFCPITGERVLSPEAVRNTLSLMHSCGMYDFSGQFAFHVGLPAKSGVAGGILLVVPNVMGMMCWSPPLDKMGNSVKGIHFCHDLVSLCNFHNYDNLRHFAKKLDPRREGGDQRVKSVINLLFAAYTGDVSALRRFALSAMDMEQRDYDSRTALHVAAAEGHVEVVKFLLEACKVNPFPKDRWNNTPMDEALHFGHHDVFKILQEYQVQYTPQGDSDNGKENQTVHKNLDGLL

P493B lymphoma cells = experiment: P493B lymphoma cell viability assay; type: cell-based; settings: 72 h
FGAR = experiment: Tumor target engagement: tumor FGAR; type: in vivo, C57BL/6/CES1-/- mice; settings: EL4 tumor, 1 hour after s.c. dose (DRP-104 2.6 mg/kg, DON 0.3 mg/kg)
GLS-1 = molecular target: T2, GLS-1 (Mus musculus, UniProt D3Z7P3); experiment: Tumor target engagement: tumor GLS-1 activity; type: in vivo, C57BL/6/CES1-/- mice; settings: EL4 tumor, 1 hour after s.c. dose
T2 sequence (D3Z7P3 55-674): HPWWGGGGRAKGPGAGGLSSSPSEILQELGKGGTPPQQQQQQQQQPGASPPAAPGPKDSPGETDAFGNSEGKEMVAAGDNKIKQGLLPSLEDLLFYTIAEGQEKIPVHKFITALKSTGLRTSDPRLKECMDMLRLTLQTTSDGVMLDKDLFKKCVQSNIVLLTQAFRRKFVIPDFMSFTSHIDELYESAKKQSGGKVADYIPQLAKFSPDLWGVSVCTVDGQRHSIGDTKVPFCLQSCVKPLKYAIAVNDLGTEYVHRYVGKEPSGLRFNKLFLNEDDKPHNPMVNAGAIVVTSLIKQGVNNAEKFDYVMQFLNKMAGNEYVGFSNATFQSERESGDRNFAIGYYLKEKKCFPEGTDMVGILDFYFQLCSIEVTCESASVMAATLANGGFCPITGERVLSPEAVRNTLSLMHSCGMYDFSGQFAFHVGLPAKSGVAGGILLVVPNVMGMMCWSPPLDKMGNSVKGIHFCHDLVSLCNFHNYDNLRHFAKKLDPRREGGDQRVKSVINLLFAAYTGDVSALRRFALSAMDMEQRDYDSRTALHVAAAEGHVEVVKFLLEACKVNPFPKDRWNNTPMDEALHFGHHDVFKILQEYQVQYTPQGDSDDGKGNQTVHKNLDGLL
Summary of the method: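 Test compound was dosed s.c. to EL4 tumor-bearing CES1−/− mice, and tumors were harvested 1 h post-dose. Tumor GLS-1 activity was quantified with a radiolabel-based enzymatic assay.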

EL4 tumors [3] = experiment: Antitumor efficacy, intravenous cohort, EL4 tumors; type: in vivo, C57BL/6/CES1-/- mice; settings: 1 mg/kg DON eq. intravenously, 5 days per week for 2 weeks
Summary of the method: (§1)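 EL4 cells (0.3 × 10^6) were given s.c. in the right flank. At a mean tumour volume of about 400 mm3, mice were randomised (n = 8) to vehicle, parent drug 1 mg/kg or test compound 1 mg/kg DON equivalent, i.v., 5 days/week for 2 weeks. Tumour volume (calipers, […]), body weight and mortality were tracked; euthanasia followed IACUC tumour-volume or weight-loss guidelines.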

[4] = Tolerability, intravenous cohort; type: in vivo, C57BL/6/CES1-/- mice
Summary of the method: as §1

Complete blood count = type: in vivo, C57BL/6/CES1-/- mice; settings: Avg of 3 animals, 1 mg/kg (eq.) iv, normal range 1.06-56.08
Summary of the method: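 In the EL4 i.v. cohort (vehicle, parent drug or test compound at 1 mg/kg DON equivalent, 5 days/week for 2 weeks), mice remaining at the end of treatment were sacrificed and blood was collected for a complete blood count.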

[5] = GI histopathology and scoring; type: in vivo, C57BL/6/CES1-/- mice; settings: for GI histology (in words): 1 mg/kg DON eq. IV, end of treatment
[6] = 31 of 47 patients who received 2 weeks or more of DON therapy; cited from earlier work
[7] = Plasma stability, WT mouse plasma; type: in vitro ADME, WT C57BL/6 mouse; settings: C57BL/6, mouse
[8] = Plasma stability, human plasma; type: in vitro ADME; settings: % remaining at 60 minutes, 37°C
[9] = GI tissue homogenate stability and DON release; type: in vitro ADME, C57BL/6/CES1-/- mouse; settings: C57BL/6/CES1-/-, mouse, GI tissue (jejunum) homogenate, pH 7.4
[10] = Intestinal S9 fraction stability and DON release; type: in vitro ADME; settings: human
Summary of the method: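 Test compound at 10 μM was incubated with intestinal S9 fraction (final protein 1 mg/ml) at 37°C on an orbital shaker for 1 h, in triplicate. Reactions were quenched with three volumes of acetonitrile containing internal standard.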

recombinant CES1 enzyme = molecular target: T3, recombinant CES1 enzyme (Homo sapiens, UniProt P23141); experiment: Recombinant CES1 enzyme stability; type: in vitro ADME; settings: 20 μM, enzyme 10 μg/ml, up to 3 hours
T3 sequence (P23141 18-567): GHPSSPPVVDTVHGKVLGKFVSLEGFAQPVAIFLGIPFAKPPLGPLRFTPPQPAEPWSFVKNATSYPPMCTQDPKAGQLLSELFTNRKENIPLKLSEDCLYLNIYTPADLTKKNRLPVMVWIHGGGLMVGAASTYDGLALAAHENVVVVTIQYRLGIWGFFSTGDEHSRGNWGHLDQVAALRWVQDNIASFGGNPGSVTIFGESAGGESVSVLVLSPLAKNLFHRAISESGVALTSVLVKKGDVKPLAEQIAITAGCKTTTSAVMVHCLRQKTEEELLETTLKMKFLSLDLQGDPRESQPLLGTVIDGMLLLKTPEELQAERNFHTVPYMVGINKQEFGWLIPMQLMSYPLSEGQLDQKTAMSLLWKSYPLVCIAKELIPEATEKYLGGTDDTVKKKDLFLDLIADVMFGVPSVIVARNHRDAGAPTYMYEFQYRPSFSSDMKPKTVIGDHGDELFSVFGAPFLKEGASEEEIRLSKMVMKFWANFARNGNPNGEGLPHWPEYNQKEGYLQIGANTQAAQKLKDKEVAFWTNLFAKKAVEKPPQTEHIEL

[11] = PK of DRP-104, DON and M1 in EL4 tumor-bearing mice; type: in vivo, C57BL/6/CES1-/- mice; settings: for intact DRP-104 concentration: BLQ = below the limit of quantitation
[12] = DRP-104 stability in EL4 tumor homogenate with protease/esterase inhibitors; type: in vitro ADME, mouse; settings: no inhibitor, time 1 h
[13] = Metabolite identification; type: in vitro ADME, mouse; settings: 60-min incubation
EL4 tumors [14] = experiment: Antitumor efficacy, subcutaneous dosing cohort, EL4 tumors; type: in vivo, C57BL/6/CES1-/- mice; settings: 0.1, 0.3 and 1 mg/kg DON eq. subcutaneously, 5 days per week
Summary of the method: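 EL4 mouse lymphoma cells (0.3 × 10^6) were injected s.c. into the right flank of male and female C57BL/6/CES1−/− mice aged 6–8 weeks (25–30 g). Test compound was given s.c. at 0.1, 0.3 or 1 mg/kg DON equivalent, 5 days/week. Tumor length and width were measured by caliper, with volume = […]. Body weight and GI histology were tracked in parallel.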

[15] = Tolerability, subcutaneous dosing cohort; type: in vivo, C57BL/6/CES1-/- mice; settings: 0.1, 0.3 and 1 mg/kg DON eq. subcutaneously
Summary of the method: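 EL4 tumour-bearing CES1−/− mice (0.3 × 10^6 cells s.c., right flank) received test compound at 0.1, 0.3 or 1 mg/kg DON equivalent s.c., 5 days/week. Tumour volume and body weight were recorded during dosing, with GI histology assessed alongside.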

EL4 tumors [16] = experiment: 13C5-glutamine flux analysis in EL4 tumors; type: in vivo, CES1-/- mice; settings: 0.3 mg/kg DON eq. s.c., vehicle 19.99%
MC38 tumors [17] = experiment: Anti-PD-1 combination study, MC38 tumors; type: in vivo, C57BL/6/CES1-/- mice; settings: MC38 tumor-bearing mice, same regimens
Summary of the method: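 Mice (4 male, 3 female per group, n = 7) got 5 × 10^5 MC38 cells s.c. in the right flank and were randomised at about 400 mm3 (about day 10). Arms: vehicle; anti-PD-1 100 μg i.p. on days 10, 12, 14 and 16; test compound 0.8 mg/kg s.c., 5 days/week for 4 weeks; combination. Endpoint: tumour >4000 mm3, ulceration, necrosis or functional deficit.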

[18] = Body weight in MC38 anti-PD-1 combination study; type: in vivo, C57BL/6/CES1-/- mice; settings: MC38 tumor-bearing mice, throughout the experiment
MC38 tumors [19] = experiment: CD8 depletion study, MC38 tumors; type: in vivo, C57BL/6/CES1-/- mice; settings: MC38, CD8+ T cell-depleting antibodies versus isotype
Summary of the method: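 MC38-bearing CES1−/− mice received anti-mouse CD8β (clone 53-5.8) or rat IgG1 isotype (clone HRPN), 5 mg/kg, the day before implantation, the day after and weekly thereafter; depletion was checked by flow cytometry. Test compound was given at 0.3 mg/kg DON equivalent s.c., 5 days/week, and individual tumour growth was followed.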

## COc1ccc(/C=C\c2cc(OC)c(OC)c(OC)c2)cc1OP(=O)(O)O [CA4P, combretastatin A4 phosphate]
[1]
  tumor versus plasma delivery (in words): two- to threefold

## [N-]=[N+]=CC(=O)CC[C@H](N)C(=O)O [DON, 6-Diazo-5-oxo-L-norleucine, reference compound]
[2]
  IC50: 10 ± 0.3 µM
P493B lymphoma cells
  EC50: 4 ± 0.6 µM
FGAR
  tumor FGAR increase versus vehicle: > 80 fold
GLS-1
  tumor GLS-1 activity versus vehicle (in words): significant inhibition of tumor GLS-1 activity
EL4 tumors [3]
  tumor response (in words): complete regression of the tumor
[4]; 1 mg/kg intravenously, 5 days per week for 2 weeks
  body weight reduction: 20 to 30%
[4]; 1 mg/kg intravenously, 5 days/week for 2 weeks
  mice that required euthanasia based on IACUC weight loss guidelines: 63%
Complete blood count
  WBC: 0.93 ± 0.18 K/uL
[5]
  GI histology (in words): severe GI toxicity
[6]
  patients with stable disease or regression: 66%

## CC(=O)N[C@@H](Cc1c[nH]c2ccccc12)C(=O)N[C@@H](CCC(=O)C=[N+]=[N-])C(=O)OC(C)C [DRP-104, isopropyl(S)-2-((S)-2-acetamido-3-(1H-indol-3-yl)-propanamido)-6-diazo-5-oxo-hexanoate]
[2]; intact compound
  inhibition of GLS-1 (in words): inactive
[7]
  remaining at 1 h, 20 μM: 0%
[8]
  remaining at 1 h, 20 μM: > 90%
[9]
  remaining at 1 h, 20 μM: 0%
[10]
  remaining at 1 h, 10 μM: 0%
Recombinant CES1 enzyme
  metabolism by recombinant CES1 (in words): CES1 was capable of metabolizing DRP-104 to M1 metabolite
P493B lymphoma cells
  EC50: 10 ± 1.9 µM
[11]; GI tissue
  intact DRP-104 concentration: no DRP-104 was observed
[11]; plasma, after DRP-104 2.6 mg/kg s.c., 2.6 mg/kg
  AUC0-t: 0.65 nmol hour/ml or nmol hour/g
[11]; tumor
  intact DRP-104 concentration: no DRP-104 was observed
FGAR
  tumor FGAR increase versus vehicle: > 80 fold
GLS-1
  tumor GLS-1 activity versus vehicle (in words): significant inhibition of tumor GLS-1 activity
[12]
  % DRP-104 remaining: 0%
[13]; GI tissue homogenate
  metabolites found (MET-ID): only the M1 metabolite
[13]; tumor homogenate
  metabolites found (MET-ID): both DON and M1 metabolite
EL4 tumors [3]
  tumor response (in words): complete regression of the tumor
[4]; 1 mg/kg DON eq. intravenously
  deaths (in words): no deaths were observed
[4]; 1 mg/kg DON eq. intravenously, 5 days per week for 2 weeks
  body weight (in words): maintained their body weight
EL4 tumors [14]
  tumor growth (in words): dose-dependent inhibition of tumor growth; also recorded: complete tumor regression at the higher two doses
[15]
  overt toxicity (in words): No overt signs of toxicity
[5]
  GI histology (in words): improvement in all these parameters
[5]; 1 mg/kg DON eq. subcutaneously
  GI morphology (in words): mild lymphocytic infiltration
[5]; 0.1 and 0.3 mg/kg DON eq. subcutaneously
  GI morphology (in words): normal
EL4 tumors [16]
  M+5 isotopologue share of the total glutamate pool: 14.66%
MC38 tumors [17]
  survival (in words): enhanced survival compared to vehicle
[18]
  effect on body weight (in words): no substantial effect on body weight
MC38 tumors [19]
  dependence of efficacy on CD8+ T cells (in words): completely dependent

## CCCCCOC(=O)Nc1nc(=O)n([C@@H]2O[C@H](C)[C@@H](O)[C@H]2O)cc1F [capecitabine]
[1]
  average 5-fluorouracil concentration in tumor versus adjacent healthy tissue: 3.2 fold
